Laboratory results from ChEMBL document CHEMBL4725346, “Syntheses and Evaluation of New Bisacridine Derivatives for Dual Binding of G-Quadruplex and i-Motif in Regulating Oncogene c-myc Expression” (J Med Chem, 2020).
Active and inactive are the calls of the source. The rule behind the calls is not given here.

Columns and labels:
[1] = tested on: A-375; assay: Antiproliferative activity against human A-375 cells after 48 hrs by MTT assay; assay type: functional, cell-based; details: A-375, 48 h
Procedure, shortened: (§1)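 Cells seeded at 5.0×10^3 per well, pre-incubated 12 h at 37 °C, 5% CO2, then exposed to compounds for 48 h; DMSO-only control. MTT (2.5 mg/mL) added for 4 h, formazan dissolved in DMSO, absorbance at 570 nm. Each dose tested in triplicate; IC50 from percentage survival relative to negative control.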

[2] = tested on: U2OS; assay: Antiproliferative activity against human U2OS cells after 48 hrs by MTT assay; assay type: functional, cell-based; procedure, shortened: as §1
[3] = tested on: HCT-116; assay: Antiproliferative activity against human HCT-116 cells after 48 hrs by MTT assay; assay type: functional, cell-based; details: HCT-116, 48 h; procedure, shortened: as §1
[4] = Binding affinity to 5'-biotin labeled c-myc promoter i-motif DNA Py33 (unknown origin) by surface plasmon resonance method
Procedure, shortened: (§2)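 SPR: 5'-biotin DNA diluted to 1 μM and captured (1000 RU) on a sensor chip, with a blank cell as reference. Running buffers: Py33 in 20 mM MES pH 5.8, 100 mM KCl, 0.05% Tween-20; Pu27 and duplex in 50 mM Tris-HCl pH 7.4, 100 mM KCl. Six ligand concentrations serially diluted from DMSO stock. Association 260 s, dissociation 300 s at 25 °C; NaOH regeneration; blank sensorgrams subtracted.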

[5] = molecular target: ssDNA; assay: Binding affinity to 5'-biotin labeled single-stranded DNA Py33 (unknown origin) by surface plasmon resonance method; assay type: nucleic-acid assay
[6] = tested on: SiHa; assay: Antiproliferative activity against human SiHa cells after 48 hrs by MTT assay; assay type: functional, cell-based; procedure, shortened: as §1
[7] = Stabilization of 5'-FAM/3'-TAMRA labeled c-myc promoter i-motif DNA FPy33T (unknown origin) assessed as change in melting temperature at 1 uM by FRET assay (reference value: 53.2 degreeC)
Procedure, shortened: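 FRET melting of dual FAM/TAMRA-labelled FPy33T annealed in 1× BPES (30 mM potassium phosphate, 1 mM EDTA, 100 mM KCl), pH 5.5. Final 0.2 µM DNA with or without ligand. Excitation 470 nm, emission 530 nm, read every 1 °C over 37–99 °C. ΔTm taken against DNA alone.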

[8] = molecular target: dsDNA; assay: Binding affinity to 5'-biotin labeled duplex DNA (unknown origin) by surface plasmon resonance method; assay type: nucleic-acid assay; procedure, shortened: as §2
[9] = Stabilization of 5'-FAM/3'-TAMRA labeled hairpin DNA F10T (unknown origin) assessed as change in melting temperature at 1 uM by FRET assay (reference value: 59.1 degreeC)
[10] = molecular target: Quadruplex DNA; assay: Binding affinity to 5'-biotin labeled c-myc promoter G-quadruplex DNA Pu27 (unknown origin) by surface plasmon resonance method; assay type: nucleic-acid assay; procedure, shortened: as §2
[11] = tested on: Quadruplex DNA; assay: Stabilization of 5'-FAM/3'-TAMRA labeled c-myc promoter G-quadruplex DNA FPu22T (unknown origin) assessed as change in melting temperature at 1 uM by FRET assay (reference value: 66.5 degreeC); assay type: nucleic-acid assay
Procedure, shortened: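 FRET melting of dual FAM/TAMRA-labelled FPu22T annealed in 10 mM Tris-HCl pH 7.4 with KCl. Final 0.2 µM DNA with or without ligand. Excitation 470 nm, emission 530 nm, read every 1 °C over 37–99 °C on a real-time PCR cycler. ΔTm = Tm(DNA+ligand) − Tm(DNA).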

[12] = tested on: Huh-7; assay: Antiproliferative activity against human Huh-7 cells after 48 hrs by MTT assay; assay type: functional, cell-based; details: Huh-7, 48 h; procedure, shortened: as §1
[13] = tested on: A549; assay: Antiproliferative activity against human A549 cells after 48 hrs by MTT assay; assay type: functional, cell-based; details: A549, 48 h; procedure, shortened: as §1
[14] = tested on: HeLa; assay: Antiproliferative activity against human Hela cells after 48 hrs by MTT assay; assay type: functional, cell-based; procedure, shortened: as §1
[15] = tested on: Quadruplex DNA; assay: Stabilization of c-myc promoter G-quadruplex DNA Pu27 (unknown origin) in pH 7.4 Tris-HCl buffer by CD spectroscopy; assay type: nucleic-acid assay
Procedure, shortened: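 Pu27 at 1 µM in 10 mM Tris-HCl pH 7.4, with or without ligand. Annealed at 95 °C for 5 min, cooled to room temperature, stored at 4 °C overnight. CD spectra taken in a 4 mm cuvette over 230–350 nm, three scans averaged, smoothed and buffer-baseline corrected.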

[16] = Stabilization of c-myc promoter i-motif DNA Py33 (unknown origin) assessed as reduction in appearance of random coil confirmation at pH 5.5 by CD spectroscopy
Procedure, shortened: (§3)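 Py33 at 1 µM in 1× BPES pH 5.5 (pH 6.8 random-coil reference), with or without ligand. Annealed at 95 °C for 5 min, cooled, kept at 4 °C overnight. CD spectra in a 4 mm cuvette over 230–350 nm, three scans averaged, buffer-corrected; peaks followed at 288 and 260 nm.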

[17] = Drug uptake in human SiHa cells; assay type: ADME, cell-based
[18] = Stabilization of c-myc promoter i-motif DNA Py33 (unknown origin) assessed as decrease in negative peak intensity at pH 5.5 measured at 260 nanometer by CD spectroscopy; procedure, shortened: as §3
[19] = Stabilization of c-myc promoter i-motif DNA Py33 (unknown origin) assessed as decrease in positive peak intensity at pH 5.5 measured at 288 nanometer by CD spectroscopy; procedure, shortened: as §3

SMILES	IC50 [1] [µM]	IC50 [2] [µM]	IC50 [3] [µM]	Kd [4] [µM]	Kd [5] [µM]	IC50 [6] [µM]	ΔTm [7] [°C]	Kd [8] [µM]	ΔTm [9] [°C]	Kd [10] [µM]	ΔTm [11] [°C]	IC50 [12] [µM]	IC50 [13] [µM]	IC50 [14] [µM]	Activity [15]	Activity [16]	Drug uptake [17]	Activity [18]	Activity [19]
Cc1ccc2nc3ccc(C)cc3c(NCCCN(C)CCCNc3c4cc(C)ccc4nc4ccc(C)cc34)c2c1	0.13	0.44	2.47	10.5	13.9	0.37	4.5	22.2	3.8	5.5	15.6	0.27	0.52	0.85	–	–	–	–	–
Cc1ccc2nc3ccccc3c(NCCCCCCCNc3c4ccccc4nc4ccc(C)cc34)c2c1	–	–	–	–	–	–	3.4	24.8	3.6	10.3	15.3	–	–	–	–	–	–	–	–
c1ccc2c(NCCCNc3c4ccccc4nc4ccccc34)c3ccccc3nc2c1	2.05	1.6	3.51	–	13.7	3.06	1.3	10.1	2.2	4.3	14	5.56	1.73	2.62	–	–	–	–	–
c1ccc2c(NCCOCCOCCNc3c4ccccc4nc4ccccc34)c3ccccc3nc2c1	0.22	0.33	0.51	16	–	2.26	0.1	5.8	3.4	9.3	10.6	0.87	1.14	0.24	Active	–	–	–	–
Cc1ccc2nc3ccccc3c(NCCCCCNc3c4ccccc4nc4ccc(C)cc34)c2c1	1.83	1.42	1.68	14.5	26.1	2.52	0.2	–	1.9	16.3	11.4	3.67	0.83	1.65	–	–	–	–	–
Cc1ccc2nc3ccccc3c(NCCCCCCNc3c4ccccc4nc4ccc(C)cc34)c2c1	–	–	–	25.1	–	–	1.2	–	1.7	14.3	10	–	–	–	–	–	–	–	–
COC(=O)c1ccc2nc3ccc(C)cc3c(NCCCNCCNCCCNc3c4cc(C)ccc4nc4ccc(C(=O)OC)cc34)c2c1	–	–	–	3.8	–	–	2	11.8	4.8	2.9	8.6	–	–	–	–	–	–	–	–
Cc1ccc2nc3ccccc3c(NCCCCNc3c4ccccc4nc4ccc(C)cc34)c2c1	0.92	0.79	0.91	–	–	2.44	0.4	–	2	1.6	13.9	3.29	0.32	1.36	–	–	–	–	–
Cc1ccc2nc3ccc(C)cc3c(NCCCCCNc3c4cc(C)ccc4nc4ccc(C)cc34)c2c1	0.51	1.33	0.95	–	23.7	1.66	1	33.6	2.7	7.3	11	2.81	0.72	0.66	–	–	–	–	–
Cc1ccc2nc3ccc(C(=O)NCCCN(C)C)cc3c(NCCOCCOCCNc3c4cc(C)ccc4nc4ccc(C(=O)NCCCN(C)C)cc34)c2c1	–	–	–	8.5	–	–	27.4	17.4	2.2	3.7	8.3	–	–	–	–	Active	Not Active	Active	Active
Cc1ccc2nc3ccc(C)cc3c(NCCCNc3c4cc(C)ccc4nc4ccc(C)cc34)c2c1	2.48	2.94	6.25	–	–	3.82	2.4	35.4	0.7	9.2	14.1	6.2	1.71	1.36	–	–	–	–	–
Cc1ccc2nc3ccc(C)cc3c(NCCCCNc3c4cc(C)ccc4nc4ccc(C)cc34)c2c1	1.92	0.55	2.06	16	6.8	3.7	9.1	–	0.8	2.9	10.4	2.68	0.47	1.47	–	–	–	–	–
c1ccc2c(NCCCNCCNCCCNc3c4ccccc4nc4ccccc34)c3ccccc3nc2c1	0.43	0.38	0.69	3.8	–	2	11.8	6	9.8	13.8	12.5	0.19	0.28	0.27	–	Active	–	Active	Active
Cc1ccc2nc3ccccc3c(NCCOCCOCCNc3c4ccccc4nc4ccc(C)cc34)c2c1	1.88	2.16	0.86	13	21.6	2.77	0.1	33.2	3	5.1	14.3	2.14	0.81	0.32	Active	–	–	–	–
CN(CCCNc1c2ccccc2nc2ccccc12)CCCNc1c2ccccc2nc2ccccc12	0.12	0.13	0.19	9.1	–	2.51	7.3	8.1	10.8	18.3	7.7	0.8	0.35	0.34	–	–	–	–	–
Cc1ccc2nc3ccc(C)cc3c(NCCCCCCNc3c4cc(C)ccc4nc4ccc(C)cc34)c2c1	–	–	–	12.4	4.7	–	10.1	–	2.7	1.1	16.8	–	–	–	–	–	–	–	–
Cc1ccc2nc3ccccc3c(NCCCN(C)CCCNc3c4ccccc4nc4ccc(C)cc34)c2c1	0.23	2.04	1.95	10.7	8.91	0.49	6.4	16.4	6.2	6.9	12.1	0.19	1.16	0.37	–	–	–	–	–
c1ccc2c(NCCCCCCCNc3c4ccccc4nc4ccccc34)c3ccccc3nc2c1	–	–	–	–	14.7	–	0.6	7.4	9.3	11.6	8.8	–	–	–	–	–	–	–	–
COC(=O)c1ccc2nc3ccc(C)cc3c(NCCOCCOCCNc3c4cc(C)ccc4nc4ccc(C(=O)OC)cc34)c2c1	–	–	–	10.3	2.9	–	1	12.5	2.5	1.4	14.3	–	–	–	Active	–	–	–	–
Cc1ccc2nc3ccc(C)cc3c(NCCCCCCCNc3c4cc(C)ccc4nc4ccc(C)cc34)c2c1	–	–	–	–	8.8	–	1.4	10.7	1.8	6.1	15.7	–	–	–	–	–	–	–	–
